Measured values reported in ChEMBL document CHEMBL4004819, “Discovery of a Phosphoinositide 3-Kinase (PI3K) β/δ Inhibitor for the Treatment of Phosphatase and Tensin Homolog (PTEN) Deficient Tumors: Building PI3Kβ Potency in a PI3Kδ-Selective Template by Targeting Nonconserved Asp856” (J Med Chem, 2017).
Blank lines part the entries; values can stand above or below the compound they belong to.

Assays:
[1] = target: Phosphatidylinositol 4,5-bisphosphate 3-kinase catalytic subunit gamma isoform (Homo sapiens, UniProt P48736); test: Inhibition of human full length PI3Kgamma using PIP2/ATP as substrate after 30 mins by TR-FRET assay
Phosphatidylinositol 4,5-bisphosphate 3-kinase catalytic subunit gamma isoform, sequence (P48736 whole entry, canonical isoform): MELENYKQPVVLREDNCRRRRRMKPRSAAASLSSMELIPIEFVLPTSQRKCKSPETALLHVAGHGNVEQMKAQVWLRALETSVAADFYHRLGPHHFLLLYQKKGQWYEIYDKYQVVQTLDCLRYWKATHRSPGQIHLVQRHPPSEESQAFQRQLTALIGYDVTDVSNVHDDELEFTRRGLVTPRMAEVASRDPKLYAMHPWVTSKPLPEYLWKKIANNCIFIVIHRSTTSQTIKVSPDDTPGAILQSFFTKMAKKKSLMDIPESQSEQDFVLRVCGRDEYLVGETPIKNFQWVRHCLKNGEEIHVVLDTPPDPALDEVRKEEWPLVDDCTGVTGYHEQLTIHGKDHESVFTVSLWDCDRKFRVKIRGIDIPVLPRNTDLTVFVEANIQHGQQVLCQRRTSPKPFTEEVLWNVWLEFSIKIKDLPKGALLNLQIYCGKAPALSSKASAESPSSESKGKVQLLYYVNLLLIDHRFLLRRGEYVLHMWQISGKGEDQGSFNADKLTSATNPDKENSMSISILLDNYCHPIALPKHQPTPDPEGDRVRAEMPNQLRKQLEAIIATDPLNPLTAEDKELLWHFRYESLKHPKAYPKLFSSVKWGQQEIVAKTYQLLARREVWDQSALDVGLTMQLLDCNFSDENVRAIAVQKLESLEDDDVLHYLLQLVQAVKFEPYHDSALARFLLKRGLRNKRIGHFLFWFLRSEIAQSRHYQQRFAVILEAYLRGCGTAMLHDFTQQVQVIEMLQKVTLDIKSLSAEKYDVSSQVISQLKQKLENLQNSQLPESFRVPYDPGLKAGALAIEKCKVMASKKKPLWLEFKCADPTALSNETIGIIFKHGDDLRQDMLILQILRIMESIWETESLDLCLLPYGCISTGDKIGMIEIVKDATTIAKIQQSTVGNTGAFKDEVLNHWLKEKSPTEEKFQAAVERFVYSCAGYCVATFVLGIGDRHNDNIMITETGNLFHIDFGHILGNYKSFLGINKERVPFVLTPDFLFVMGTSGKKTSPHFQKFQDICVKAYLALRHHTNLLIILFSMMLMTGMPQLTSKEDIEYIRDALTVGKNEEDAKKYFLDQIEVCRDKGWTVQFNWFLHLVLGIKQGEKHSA

[2] = target: PI3-kinase p110-alpha/p85-alpha (Homo sapiens, UniProt P42336); test: Inhibition of human full length PI3K p110alpha/p85 alpha using PIP2/ATP as substrate after 30 mins by TR-FRET assay
PI3-kinase p110-alpha/p85-alpha, sequence (P27986 whole entry): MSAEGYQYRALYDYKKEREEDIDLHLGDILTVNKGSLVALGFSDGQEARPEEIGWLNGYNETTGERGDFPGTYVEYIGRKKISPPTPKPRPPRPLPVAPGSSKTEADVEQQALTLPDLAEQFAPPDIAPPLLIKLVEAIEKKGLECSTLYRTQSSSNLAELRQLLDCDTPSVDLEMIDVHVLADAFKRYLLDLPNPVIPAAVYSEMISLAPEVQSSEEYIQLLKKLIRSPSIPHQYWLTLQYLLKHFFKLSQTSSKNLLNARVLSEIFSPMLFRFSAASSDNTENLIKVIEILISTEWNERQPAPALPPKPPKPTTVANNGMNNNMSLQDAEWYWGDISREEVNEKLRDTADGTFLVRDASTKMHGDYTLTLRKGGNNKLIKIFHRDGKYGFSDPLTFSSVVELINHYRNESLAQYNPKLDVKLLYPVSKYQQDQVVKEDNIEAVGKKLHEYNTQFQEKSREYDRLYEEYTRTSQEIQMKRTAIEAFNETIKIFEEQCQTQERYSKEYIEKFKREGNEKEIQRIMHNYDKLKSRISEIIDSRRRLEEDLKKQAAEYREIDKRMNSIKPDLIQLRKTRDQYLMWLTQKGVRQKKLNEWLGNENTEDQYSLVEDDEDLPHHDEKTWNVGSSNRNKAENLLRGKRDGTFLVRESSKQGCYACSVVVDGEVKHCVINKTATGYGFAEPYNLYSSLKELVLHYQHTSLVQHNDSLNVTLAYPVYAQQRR
PI3-kinase p110-alpha/p85-alpha, sequence (P42336 whole entry): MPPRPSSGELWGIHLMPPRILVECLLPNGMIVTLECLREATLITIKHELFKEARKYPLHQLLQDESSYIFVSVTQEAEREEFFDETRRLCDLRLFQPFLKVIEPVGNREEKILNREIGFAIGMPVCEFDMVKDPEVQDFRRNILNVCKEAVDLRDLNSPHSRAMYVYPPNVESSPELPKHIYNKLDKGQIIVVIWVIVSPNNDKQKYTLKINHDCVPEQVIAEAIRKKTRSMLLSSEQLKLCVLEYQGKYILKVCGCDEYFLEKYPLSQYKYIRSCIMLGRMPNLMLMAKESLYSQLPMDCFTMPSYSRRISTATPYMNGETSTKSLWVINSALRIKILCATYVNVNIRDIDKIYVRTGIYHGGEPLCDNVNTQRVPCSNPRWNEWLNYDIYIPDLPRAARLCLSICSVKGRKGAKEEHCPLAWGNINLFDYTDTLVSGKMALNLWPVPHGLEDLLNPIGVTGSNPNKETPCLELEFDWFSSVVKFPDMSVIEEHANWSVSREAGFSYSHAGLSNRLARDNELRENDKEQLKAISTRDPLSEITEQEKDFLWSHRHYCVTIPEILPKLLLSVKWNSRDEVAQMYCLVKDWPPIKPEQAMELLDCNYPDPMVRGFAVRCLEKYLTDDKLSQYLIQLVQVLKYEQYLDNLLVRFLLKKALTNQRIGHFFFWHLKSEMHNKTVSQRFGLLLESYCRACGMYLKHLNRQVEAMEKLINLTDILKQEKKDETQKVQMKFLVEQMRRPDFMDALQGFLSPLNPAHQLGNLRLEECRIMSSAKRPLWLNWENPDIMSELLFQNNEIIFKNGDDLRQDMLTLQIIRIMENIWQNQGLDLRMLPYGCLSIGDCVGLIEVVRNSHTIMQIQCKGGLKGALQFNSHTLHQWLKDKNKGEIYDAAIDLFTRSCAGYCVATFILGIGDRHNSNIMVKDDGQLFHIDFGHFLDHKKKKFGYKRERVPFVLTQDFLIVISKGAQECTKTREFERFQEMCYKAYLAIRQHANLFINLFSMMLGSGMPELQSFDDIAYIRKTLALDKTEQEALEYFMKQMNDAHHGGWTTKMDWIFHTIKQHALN

[3] = target: PI3-kinase p110-delta/p85-alpha (Homo sapiens, UniProt O00329); test: Inhibition of human full length PI3K p110delta/p85 alpha using PIP2/ATP as substrate after 30 mins by TR-FRET assay
PI3-kinase p110-delta/p85-alpha, sequence (P27986 whole entry): as the sequence (P27986 whole entry) above
PI3-kinase p110-delta/p85-alpha, sequence (O00329 whole entry): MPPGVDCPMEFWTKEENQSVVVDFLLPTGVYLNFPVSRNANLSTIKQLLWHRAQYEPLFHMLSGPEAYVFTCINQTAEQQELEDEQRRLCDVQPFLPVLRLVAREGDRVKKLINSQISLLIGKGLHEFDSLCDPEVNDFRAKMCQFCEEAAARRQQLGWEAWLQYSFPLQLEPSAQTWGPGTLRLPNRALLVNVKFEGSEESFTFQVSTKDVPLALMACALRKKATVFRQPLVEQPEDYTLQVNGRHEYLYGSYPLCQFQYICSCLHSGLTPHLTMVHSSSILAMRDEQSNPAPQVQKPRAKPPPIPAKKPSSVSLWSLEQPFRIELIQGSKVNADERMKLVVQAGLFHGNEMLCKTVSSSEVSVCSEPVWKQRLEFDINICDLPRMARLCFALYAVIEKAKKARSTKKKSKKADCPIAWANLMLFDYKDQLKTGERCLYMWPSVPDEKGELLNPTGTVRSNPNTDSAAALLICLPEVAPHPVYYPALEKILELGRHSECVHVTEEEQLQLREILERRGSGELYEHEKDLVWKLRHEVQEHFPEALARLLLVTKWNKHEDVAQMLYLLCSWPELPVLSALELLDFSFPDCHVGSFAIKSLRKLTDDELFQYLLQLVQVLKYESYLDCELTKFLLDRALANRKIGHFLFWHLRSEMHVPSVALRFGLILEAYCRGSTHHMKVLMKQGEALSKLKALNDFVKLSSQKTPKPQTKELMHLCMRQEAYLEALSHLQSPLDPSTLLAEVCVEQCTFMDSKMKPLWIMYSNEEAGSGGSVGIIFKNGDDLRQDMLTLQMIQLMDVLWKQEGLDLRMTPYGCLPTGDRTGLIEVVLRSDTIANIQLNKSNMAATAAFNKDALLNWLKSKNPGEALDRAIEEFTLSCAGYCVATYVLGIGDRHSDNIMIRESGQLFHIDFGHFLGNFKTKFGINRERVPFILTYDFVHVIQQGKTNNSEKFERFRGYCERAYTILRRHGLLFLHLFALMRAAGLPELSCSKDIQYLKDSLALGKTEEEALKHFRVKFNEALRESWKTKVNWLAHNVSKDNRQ

[4] = Drug metabolism in human hepatocytes assessed as formation of oxidative metabolite of pyrimidine moiety; assay type: ADME, cell-based, Hepatocyte
[5] = Permeability from apical to basolateral side in human Caco2 cells; assay type: ADME, cell-based; settings: Caco-2, read-out: permeability
[6] = Permeability from basolateral to apical side in human Caco2 cells; assay type: ADME, cell-based; settings: Caco-2, read-out: permeability
[7] = Volume of distribution at steady state in Sprague-Dawley rat plasma at 1 mg/kg, iv administered via infusion over 30 mins measured over 24 hrs by LC/MS/MS analysis; assay type: ADME, organism-based; settings: read-out: Vdss
How it was run: (§1)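 Single intravenous dose of 1 mg/kg. Half-life, mean residence time and steady-state volume of distribution were taken from the iv arm. Values are mean ± SD, n=3 animals per route.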

[8] = Oral bioavailability in Sprague-Dawley rat plasma at 5 mg/kg administered via gavage by LC/MS/MS analysis; assay type: ADME, organism-based
How it was run: (§2)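 Oral dose of 5 mg/kg, formulated in 5% ethanol, 50% PEG 300 and 45% water. Bioavailability was referenced to the separate 1 mg/kg intravenous arm. Values are mean ± SD, n=3 animals per route.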

[9] = Clearance in Sprague-Dawley rat at 1 mg/kg, iv administered via infusion over 30 mins measured over 24 hrs by LC/MS/MS analysis; assay type: ADME, organism-based; settings: in vivo
[10] = Unbound fraction in Sprague-Dawley rat plasma; assay type: ADME, cell-free
LNCaP [11] = test: Antitumor activity against human PTEN-deficient androgen responsive LNCAP cells xenografted in CB17 SCID mouse assessed as tumor growth inhibition at 15 mg/kg administered by oral gavage twice daily for 14 days; assay type: functional; settings: 336 h, read-out: TGI
How it was run: (§3)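 Mice bearing LNCaP tumours were dosed at 15, 7.5 and 3 mg/kg twice a day. Tumour volume (mm3) was measured twice a week throughout. Growth inhibition was calculated after the final dose for each dose group.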

LNCaP [12] = test: Antitumor activity against human PTEN-deficient androgen responsive LNCAP cells xenografted in CB17 SCID mouse assessed as tumor growth inhibition at […] administered by oral gavage twice daily for 14 days; assay type: functional; settings: 336 h, read-out: TGI
ZR-75-1 = test: Growth inhibition of PTEN-deficient human ZR-75-1 cells after 72 hrs by Celltiter-Glo reagent based assay; assay type: functional; settings: ZR-75-1, 72 h
[13] = Mean residence time in Beagle dog plasma at 1 mg/kg, iv administered via infusion over 30 mins measured over 24 hrs by LC/MS/MS analysis; assay type: ADME, organism-based, Canis lupus familiaris; how it was run: as §1
[14] = Mean residence time in Sprague-Dawley rat plasma at 1 mg/kg, iv administered via infusion over 30 mins measured over 24 hrs by LC/MS/MS analysis; assay type: ADME, organism-based; how it was run: as §1
[15] = Oral bioavailability in cynomolgus monkey plasma at 5 mg/kg administered via gavage by LC/MS/MS analysis; assay type: ADME, organism-based, Macaca fascicularis; how it was run: as §2
[16] = Apparent terminal half life in Sprague-Dawley rat plasma at 1 mg/kg, iv administered via infusion over 30 mins measured over 24 hrs by LC/MS/MS analysis; assay type: ADME, organism-based; settings: read-out: betat1/2(app) (converted); how it was run: as §1
[17] = Volume of distribution at steady state in cynomolgus monkey at 1 mg/kg, iv administered via infusion over 30 mins measured over 24 hrs by LC/MS/MS analysis; assay type: ADME, organism-based, Macaca fascicularis; settings: in vivo, read-out: Vdss; how it was run: as §1
[18] = Unbound fraction in Beagle dog plasma; assay type: ADME, cell-free, Canis lupus familiaris
[19] = Clearance in Sprague-Dawley rat plasma at 1 mg/kg, iv administered via infusion over 30 mins measured over 24 hrs by LC/MS/MS analysis; assay type: ADME, organism-based; how it was run: as §1
MDA-MB-415 = test: Growth inhibition of PTEN-deficient human MDA-MB-415 cells after 72 hrs by Celltiter-Glo reagent based assay; assay type: functional; settings: MDA-MB-415, 72 h
[20] = Apparent terminal half life in rhesus monkey plasma at 1 mg/kg, iv administered via infusion over 30 mins measured over 24 hrs by LC/MS/MS analysis; assay type: ADME, organism-based, Macaca mulatta; settings: read-out: betat1/2(app) (converted); how it was run: as §1
[21] = Clearance in rhesus monkey plasma at 1 mg/kg, iv administered via infusion over 30 mins measured over 24 hrs by LC/MS/MS analysis; assay type: ADME, organism-based, Macaca mulatta; how it was run: as §1
LNCaP [22] = test: Antitumor activity against human PTEN-deficient androgen responsive LNCAP cells xenografted in CB17 SCID mouse administered by oral gavage twice daily for 14 days; assay type: functional; settings: 336 h, read-out: MED; how it was run: as §3
[23] = Inhibition of human CYP450; assay type: ADME
How it was run: (§4)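 Measured in binding assays against major human CYP450 enzymes and hERG.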

[24] = Apparent terminal half life in Beagle dog plasma at 1 mg/kg, iv administered via infusion over 30 mins measured over 24 hrs by LC/MS/MS analysis; assay type: ADME, organism-based, Canis lupus familiaris; settings: read-out: betat1/2(app) (converted); how it was run: as §1
Mus musculus [25] = test: In vivo inhibition of PI3Kbeta in CB17 SCID mouse xenografted with human PTEN-deficient androgen responsive LNCAP cells assessed as inhibition of AKT1 phosphorylation at Serine 473 at 15 mg/kg administered by oral gavage and measured after 2 hrs; assay type: functional
LNCaP [26] = test: Growth inhibition of PTEN-deficient human LNCAP cells after 72 hrs by Celltiter-Glo reagent based assay; assay type: functional
[27] = target: Voltage-gated inwardly rectifying potassium channel KCNH2 (Homo sapiens, UniProt Q12809); test: Inhibition of human ERG; how it was run: as §4
LNCaP [28] = test: Antitumor activity against human PTEN-deficient androgen responsive LNCAP cells xenografted in CB17 SCID mouse assessed as tumor growth inhibition at 3 mg/kg administered by oral gavage twice daily for 14 days; assay type: functional; settings: 336 h, read-out: TGI; how it was run: as §3
A498 = test: Growth inhibition of human A498 cells harboring PI3Kbeta mutant after 72 hrs by Celltiter-Glo reagent based assay; assay type: functional; settings: A498, 72 h
[29] = Apparent terminal half life in cynomolgus monkey plasma at 1 mg/kg, iv administered via infusion over 30 mins measured over 24 hrs by LC/MS/MS analysis; assay type: ADME, organism-based, Macaca fascicularis; settings: read-out: betat1/2(app) (converted); how it was run: as §1
[30] = Oral bioavailability in Beagle dog plasma at 5 mg/kg administered via gavage by LC/MS/MS analysis; assay type: ADME, organism-based, Canis lupus familiaris; how it was run: as §2
[31] = Mean residence time in rhesus monkey plasma at 1 mg/kg, iv administered via infusion over 30 mins measured over 24 hrs by LC/MS/MS analysis; assay type: ADME, organism-based, Macaca mulatta; how it was run: as §1
[32] = Unbound fraction in cynomolgus monkey plasma; assay type: ADME, cell-free, Macaca fascicularis
[33] = Volume of distribution at steady state in rhesus monkey at 1 mg/kg, iv administered via infusion over 30 mins measured over 24 hrs by LC/MS/MS analysis; assay type: ADME, organism-based, Macaca mulatta; settings: in vivo, read-out: Vdss; how it was run: as §1
[34] = Inhibition of PI3Kbeta mutant in PTEN-deficient human A498 cells assessed decrease in AKT1 phosphorylation at Ser473 after 2 hrs; settings: A498, 2 h
[35] = Unbound fraction in rhesus monkey plasma; assay type: ADME, cell-free, Macaca mulatta
PC-3 = test: Growth inhibition of PTEN-deficient human PC3 cells after 72 hrs by Celltiter-Glo reagent based assay; assay type: functional; settings: PC-3, 72 h
[36] = Clearance in cynomolgus monkey plasma at 1 mg/kg, iv administered via infusion over 30 mins measured over 24 hrs by LC/MS/MS analysis; assay type: ADME, organism-based, Macaca fascicularis; how it was run: as §1
[37] = Mean residence time in cynomolgus monkey plasma at 1 mg/kg, iv administered via infusion over 30 mins measured over 24 hrs by LC/MS/MS analysis; assay type: ADME, organism-based, Macaca fascicularis; how it was run: as §1
[38] = Clearance in Beagle dog plasma at 1 mg/kg, iv administered via infusion over 30 mins measured over 24 hrs by LC/MS/MS analysis; assay type: ADME, organism-based, Canis lupus familiaris; how it was run: as §1
[39] = Volume of distribution at steady state in Beagle dog plasma at 1 mg/kg, iv administered via infusion over 30 mins measured over 24 hrs by LC/MS/MS analysis; assay type: ADME, organism-based, Canis lupus familiaris; settings: read-out: Vdss; how it was run: as §1
Mus musculus [40] = test: In vivo inhibition of PI3Kbeta in CB17 SCID mouse xenografted with human PTEN-deficient androgen responsive LNCAP cells assessed as inhibition of AKT1 phosphorylation at Serine 473 at […] administered by oral gavage and measured after 8 hrs; assay type: functional

SMILES: C[C@H](Nc1ncnc(N)c1C#N)c1nc2cccc(Cl)c2c(=O)n1-c1ccccc1
- IC50 [1]: 154 nM
- IC50 [2]: 2030 nM
- IC50 [3]: 0.34 nM

SMILES: C[C@H](Nc1nc(N)nc(N)c1Cl)c1nc2cccc(Cl)c2c(=O)n1-c1ccon1
- IC50 [1]: 499 nM

SMILES: CC[C@H](Nc1ncnc2[nH]cnc12)c1nc2cccc(F)c2c(=O)n1-c1ccc(O)cc1
- IC50 [1]: 4300 nM
- IC50 [2]: 1600 nM
- IC50 [3]: 14 nM

- IC50 [1]: 54 nM
- Drug metabolism [4]: Metabolite_Notdetected
SMILES: C[C@H](Nc1nc(N)nc(N)c1C#N)c1nc2cccc(Cl)c2c(=O)n1-c1cc[nH]n1

SMILES: C[C@H](Nc1nc(N)nc(N)c1Cl)c1nc2cccc(Cl)c2c(=O)n1-c1cc[nH]n1
- Papp A→B [5]: 1.1 ×10⁻⁶ cm/s
- Papp B→A [6]: 19.6 ×10⁻⁶ cm/s
- Vd [7]: 1.29 L/kg
- bioavailability [8]: 26%
- clearance [9]: 23.8 mL/min/kg

- Papp A→B [5]: 1.5 ×10⁻⁶ cm/s
- Papp B→A [6]: 17.3 ×10⁻⁶ cm/s
- Vd [7]: 0.22 L/kg
- bioavailability [8]: 12%
- clearance [9]: 1.17 mL/min/kg
SMILES: N#Cc1c(N)nc(N)nc1N[C@H](c1nc2c(Cl)cc(F)cc2c(=O)n1-c1cc[nH]n1)C1CC1

SMILES: C[C@H](Nc1nc(N)nc(N)c1Cl)c1nc2c(Cl)cc(F)cc2c(=O)n1-c1cc[nH]n1
- fraction unbound [10]: 0.0085
- inhibition in vivo at 15 mg/kg (LNCaP [11]): 73%
- inhibition in vivo at […] (LNCaP [12]): 65%
- Papp A→B [5]: 5.7 ×10⁻⁶ cm/s
- GI50 (ZR-75-1): 2 nM
- MRT [13]: 4.7 h
- MRT [14]: 1.97 h
- bioavailability [15]: 68.6%
- half-life [16]: 161 min
- Vd [17]: 1.5 L/kg
- Papp B→A [6]: 21.7 ×10⁻⁶ cm/s
- fraction unbound [18]: 0.0196
- clearance [19]: 4.33 mL/min/kg
- GI50 (MDA-MB-415): 12 nM
- half-life [20]: 217 min
- Vd [7]: 0.52 L/kg
- clearance [21]: 6.83 mL/min/kg
- minimal effective dose (LNCaP [22]): 7.5 mg/kg
- bioavailability [8]: 66 to 66.4%
- IC50 [23]: > 25 µM
- half-life [24]: 235 min
- inhibition in vivo at 15 mg/kg (Mus musculus [25]): 64%
- clearance [9]: 4.33 mL/min/kg
- GI50 (LNCaP [26]): 38 nM
- IC50 [27]: > 25 µM
- inhibition in vivo at 3 mg/kg (LNCaP [28]): 42%
- GI50 (A498): 80 nM
- half-life [29]: 298 min
- bioavailability [30]: 90.4%
- MRT [31]: 4.54 h
- fraction unbound [32]: 0.0305
- Vd [33]: 1.88 L/kg
- EC50 [34]: 5.6 nM
- fraction unbound [35]: 0.0333
- GI50 (PC-3): 120 nM
- clearance [36]: 4 mL/min/kg
- MRT [37]: 6.28 h
- clearance [38]: 4.17 mL/min/kg
- Vd [39]: 1.14 L/kg
- inhibition in vivo at […] (Mus musculus [40]): 64%

- IC50 [1]: 199 nM
- Drug metabolism [4]: Metabolite_Notdetected
SMILES: N#Cc1c(N)nc(N)nc1N[C@H](c1nc2cccc(Cl)c2c(=O)n1-c1cc[nH]n1)C1CC1

- IC50 [1]: 187 nM
SMILES: C[C@H](Nc1ncnc(N)c1C#N)c1nc2cccc(Cl)c2c(=O)n1-c1ccc(O)cc1

- Papp A→B [5]: 2.2 ×10⁻⁶ cm/s
- IC50 [1]: 4150 nM
- Papp B→A [6]: 11.8 ×10⁻⁶ cm/s
- Vd [7]: 0.83 L/kg
- bioavailability [8]: 42%
- clearance [9]: 9.67 mL/min/kg
- Drug metabolism [4]: Metabolite_Detected
SMILES: Nc1nc(N)c(Cl)c(N[C@H](c2nc3cccc(Cl)c3c(=O)n2-c2cc[nH]n2)C2CC2)n1

SMILES: N#Cc1c(N[C@H](c2nc3c(Cl)cc(F)cc3c(=O)n2-c2cc[nH]n2)C2CC2)nc(N)nc1C(F)F
- IC50 [2]: 756 nM
